Results as given in PMC6583925 (Journal of medicinal chemistry, 2019).

Key:
THP1 cells = assay: cell viability assay; format: cell-based, human; details: 72 h, CellTiter-Glo
How it was run: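 THP-1 cells maintained in RPMI 1640 with 10% heat-inactivated FBS and 0.05 mM 2-mercaptoethanol at 2×105 to 1×10^6 cells/ml. Seeded at 3,000 cells per well; test compound added after 24 h at final 0.1 to 10 μM. After 72 h incubation, viability was read by CellTiter-Glo luminescence and normalized to vehicle-treated controls.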

[1] = tested on: broader panel of cell lines; assay: cell viability assay; format: cell-based; details: all cell lines, 72 h
serine hydrolases = assay: selectivity by gel-based ABPP with FP-Rh in mouse brain proteome; format: biochemical; details: FP-Rh probe
How it was run: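 Mouse brain homogenised in DPBS and cleared at 1,400 × g. Membranes pelleted at 16,000 × g (45 min, 4 °C) and resuspended in DPBS; used at 1 mg/mL. Test compound pretreatment: (thio)ureas 20 min at room temperature, NHH-carbamates 45 min at 37 °C. FP-Rh labelling (1 μM final) 45 min at 37 °C. Readout: 10% SDS-PAGE, in-gel fluorescence, band intensities quantified.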

[2] = mice, four weeks of inhibitor treatment; cited from earlier work
[3] = tested on: lymphocytic choriomeningitis virus (LCMV) clone 13; details: mice; cited from earlier work
[4] = 30 mg/kg, cited from earlier work
ABHD12 = target: T1, ABHD12 (Homo sapiens, UniProt Q8N2K0); details: cited from earlier work
T1 sequence (Q8N2K0 1-398): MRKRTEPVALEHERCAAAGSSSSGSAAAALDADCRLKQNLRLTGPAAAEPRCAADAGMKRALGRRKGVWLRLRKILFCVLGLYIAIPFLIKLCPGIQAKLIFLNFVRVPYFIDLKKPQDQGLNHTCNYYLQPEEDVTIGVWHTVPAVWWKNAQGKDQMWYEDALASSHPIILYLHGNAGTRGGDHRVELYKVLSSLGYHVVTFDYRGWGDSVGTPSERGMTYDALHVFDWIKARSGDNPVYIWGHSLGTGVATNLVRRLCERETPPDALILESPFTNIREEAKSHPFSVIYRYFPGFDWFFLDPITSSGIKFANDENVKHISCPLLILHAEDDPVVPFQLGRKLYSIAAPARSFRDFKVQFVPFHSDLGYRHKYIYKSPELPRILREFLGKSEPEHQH

[5] = tested on: brain lyso-PS/PI and C20:4 PS content; details: mice; cited from earlier work
THP-1 macrophages = assay: cytokine measurements in M1-polarized THP-1 macrophages; format: cell-based, human; details: M1 stage THP-1 macrophages; DO264 0.1, 0.5, 1 μM, DO271 1 μM; 6 and 24 h

## FC(F)(F)Oc1ccc(Oc2ccnc(N3CCC(NC(=S)Nc4cccnc4)CC3)c2Cl)c(Cl)c1 [DO264]
THP1 cells
  concentration that impaired the viability of THP1 cells: ≥ 5 µM
[1]
  cytotoxicity at 1 μM: without displaying cytotoxicity
Serine hydrolases
  selectivity / off-targets among serine hydrolases: excellent selectivity over other serine hydrolases
[2]
  auditory defects: did not exhibit the auditory defects observed in ABHD12–/– mice
[3]
  immunological responses to LCMV clone 13 infection: heightened immunological responses
[4]; treatment for several weeks
  toxicity in mice: without overt signs of toxicity
[4]; mice, p.o. or i.p. dosing
  total exposure levels in the periphery and brain: 3 to 9 µM
ABHD12
  concentration giving full engagement of ABHD12: 1 µM
[5]
  brain lyso-PS/PI and C20:4 PS content: substantial elevations
THP-1 macrophages
  CCL3 level: elevated
  CCL4 level: elevated
  IL-1β level: concentration-dependent increases
  TNF-α level: concentration-dependent increases
